Results from different studies.
Compare with care: the assays were run in different laboratories.
TYMS: Thymidylate synthase (TYMS, Homo sapiens, UniProt P04818)
DHODH: Dihydroorotate dehydrogenase (quinone), mitochondrial (DHODH, Homo sapiens, UniProt Q02127)
PSMB8: Proteasome subunit beta type-8 (PSMB8, Homo sapiens, UniProt P28062)
PTGS2: Prostaglandin G/H synthase 2 (PTGS2, Homo sapiens, UniProt P35354)
EPHA7: Ephrin type-A receptor 7 (EPHA7, Homo sapiens, UniProt Q15375)
DYRK1B: Dual specificity tyrosine-phosphorylation-regulated kinase 1B (DYRK1B, Homo sapiens, UniProt Q9Y463)

`O=C(N=Nc1c(O)[nH]c2ccccc12)c1cccs1` has an IC50 of 260 µM (TYMS; enzyme activity, inhibitor, radiometric).
The IC50 of `Cc1nc(NC2CCc3cc(Br)ccc3C2)c2c(C)noc2n1` (centres unmarked) is reported as greater than 100 µM (DHODH; enzyme activity, inhibitor, absorbance).
For `CC(C)C[C@H](NC(=O)c1cc(Cl)ccc1Cl)C(=O)N[C@@H](CC(C)C)C(=O)N[C@H](/C=C/S(C)(=O)=O)Cc1ccc(CN)cc1`, the IC50 was 1.83 µM (PSMB8; enzyme activity, inhibitor; lysate).
With `C=C1/C(=C\C=C2/CCC[C@]3(C)[C@@H]([C@H](C)/C=C/[C@@H](O)C4CC4)CC[C@@H]23)C[C@@H](O)C[C@@H]1O` the IC50 was 12.3 µM (Multidrug resistance-associated protein 1 (ABCC1, Homo sapiens, UniProt P33527); transporter uptake, inhibitor, radiometric; cell membranes).
`Cc1cccn2c(Nc3ccc(Cl)cc3)c(-c3ccc(S(C)(=O)=O)cc3)nc12` has an IC50 of 0.14 µM (PTGS2; enzyme activity, inhibitor).
`Cc1nc(Nc2ccc(C(F)(F)F)cc2)c2c(C(F)(F)F)noc2n1` gave an IC50 of 18 µM (DHODH; enzyme activity, inhibitor, absorbance).
The IC50 of `CS(=O)(=O)c1ccc(-c2nc3ccccn3c2Nc2ccccc2)cc1` is reported as 0.07 µM (PTGS2; enzyme activity, inhibitor).
The IC50 of `CCn1ncc2c1-c1cnc(N)c(c1)O[C@H](C)c1cc(F)ccc1-c1nn(C)nc1C2` is reported as 0.379 µM (EPHA7; enzyme activity, inhibitor, radiometric).
The IC50 of `Cn1cc(C2=C(c3coc4ccccc34)C(=O)NC2=O)c2cc(Br)ccc21` is reported as 0.59 µM (DYRK1B; enzyme activity, inhibitor).
With `O=C(CSc1ncn[nH]1)Nc1ccc(C23CC4CC(CC(C4)C2)C3)cc1` the IC50 was 0.71 µM (Transcriptional enhancer factor TEF-4 (TEAD2, Homo sapiens, UniProt Q15562); enzyme activity, inhibitor).
For `Oc1ccc(Cl)cc1Nc1nc(NCC2CCCO2)c2ccccc2n1` (centres unmarked), the IC50 was 19 µM (Lysosomal acid glucosylceramidase (GBA1, Homo sapiens, UniProt P04062, R534H); enzyme activity, inhibitor).
`Cc1ncc(C(=O)N[C@@H](CC(C)C)C(=O)N[C@@H](CC2CCC(C3CCCCC3)CC2)C(=O)N[C@H](/C=C/S(C)(=O)=O)Cc2ccc(CN)cc2)s1` (some centres unmarked) has an IC50 of greater than 10 µM (PSMB8; enzyme activity, inhibitor; lysate).
`CN1CCN(c2ccc(Nc3ncc4cc(C#N)c(=O)n(C5CCCC5)c4n3)cc2)CC1` has an IC50 of 2.54 µM (Ephrin type-B receptor 3 (EPHB3, Homo sapiens, UniProt P54753); enzyme activity, inhibitor).
`Oc1ccc2ccccc2n1` gave an IC50 of 4.4 µM (Serum paraoxonase/arylesterase 1 (PON1, Homo sapiens, UniProt P27169); enzyme activity, inhibitor).
`Cc1nc(Nc2ccc(S(F)(F)(F)(F)F)cc2)c2c(C)noc2n1` has an IC50 of greater than 50 µM (DHODH; enzyme activity, inhibitor, absorbance).
For `COC(=O)C1CCN(C(=O)c2ccc(NCc3cnc4nc(N)nc(N)c4n3)cn2)CC1`, the IC50 was 80 µM (TYMS; enzyme activity, inhibitor).
The IC50 of `CC(C)C[C@H](NC(=O)[C@H](CC(C)C)NC(=O)[C@H](Cc1ccccc1)NC(=O)CN=[N+]=[N-])C(=O)N[C@H](/C=C/S(C)(=O)=O)Cc1ccc(CN)cc1` is reported as 1.3 µM (PSMB8; enzyme activity, inhibitor; lysate).
`Cc1cc(Nc2ccc(C(C)(C)C)cc2)n2ncnc2n1` gave an IC50 of greater than 100 µM (DHODH; enzyme activity, inhibitor).
`COc1ccc(C[C@H](NC(=O)[C@H](C)NC(=O)CN2CCOCC2)C(=O)N[C@@H](CC2CCC(OC)CC2)C(=O)[C@@]2(C)CO2)cc1` (some centres unmarked) has an IC50 of 3.98 µM (PSMB8; enzyme activity, inhibitor; lysate).
`CCCCCCCC(=O)N[C@H](CN1CCCC1)[C@H](O)c1ccc2c(c1)OCCO2` has an IC50 of 15 µM (Lysosomal acid glucosylceramidase (GBA1, Homo sapiens, UniProt P04062); enzyme activity, inhibitor).
`N#Cc1ccc(COc2cccc(C3CCN(Cc4nc5ccc(C(=O)O)cc5n4C[C@@H]4CCO4)CC3)n2)c(F)c1` gave an IC50 of greater than 20 µM (Glucagon receptor (GCGR, Homo sapiens, UniProt P47871); cAMP, antagonist).
`CCOC(=O)C1CCN(C(=O)c2ccc(N(C)Cc3cnc4nc(N)nc(N)c4n3)cc2)CC1` has an IC50 of 74 µM (TYMS; enzyme activity, inhibitor).
The IC50 of `O=c1c2cc(Br)c(Br)n2cc2n1CCC2` is reported as greater than 100 µM (Proteasome subunit beta type-8, chymotrypsin-like site (PSMB8, Homo sapiens, UniProt P28062); enzyme activity, inhibitor).
`Cc1ncc(C(=O)N[C@@H](CC2CCCC3CCCCC32)C(=O)N[C@@H](CC(C)C)C(=O)N[C@H](/C=C/S(C)(=O)=O)Cc2ccc(CN)cc2)s1` (some centres unmarked) gave an IC50 of 0.555 µM (PSMB8; enzyme activity, inhibitor; lysate).
The IC50 of `COc1ccc(S(=O)(=O)ON=C2C=C(C)C(=O)C(C)=C2)cc1` is reported as greater than 100 µM (CREB-binding protein (CREBBP, Homo sapiens, UniProt Q92793); enzyme activity, inhibitor, radiometric).
The IC50 of `Cc1ccc(NC(=O)c2ccc(C)c(C(F)(F)F)c2)cc1C#Cc1nn(C2CCC(O)CC2)c2ncnc(N)c12` (centres unmarked) is reported as 0.143 µM (EPHA7; enzyme activity, inhibitor, radiometric).
For `Cc1ncc(C(=O)N[C@H](C(=O)N[C@@H](CC(C)C)C(=O)N[C@H](/C=C/S(C)(=O)=O)Cc2ccc(CN)cc2)C2CCCCC2)s1`, the IC50 was 3.14 µM (PSMB8; enzyme activity, inhibitor; lysate).
For `CC/C(=N\NC(=O)C(C)Nc1ccccc1)c1ccc(O)c(C)c1O` (centres unmarked), the IC50 was 0.0335 µM (Ribosomal protein S6 kinase beta-1 (RPS6KB1, Homo sapiens, UniProt P23443); enzyme activity, inhibitor).
For `COc1ccc(C[C@H](NC(=O)[C@H](C)NC(=O)CN2CCOCC2)C(=O)N[C@@H](CC2CCC(C(F)(F)F)CC2)C(=O)[C@@]2(C)CO2)cc1` (some centres unmarked), the IC50 was 0.191 µM (PSMB8; enzyme activity, inhibitor; lysate).
For `Cc1cnc(-c2ccc(-c3ccc(NC(=O)Nc4c(F)cc(F)cc4F)cc3F)c3c2C(=O)NC3)[nH]1`, the IC50 was 0.0104 µM (Platelet-derived growth factor receptor beta (PDGFRB, Homo sapiens, UniProt P09619); enzyme activity, inhibitor).
For `Cc1ncc(C(=O)N[C@@H](CC2CCC(C3CCCCC3)CC2)C(=O)N[C@@H](CC(C)C)C(=O)N[C@H](/C=C/S(C)(=O)=O)Cc2ccc(CN)cc2)s1` (some centres unmarked), the IC50 was greater than 10 µM (PSMB8; enzyme activity, inhibitor; lysate).
With `CCOc1ccc2c(-c3cc(C)nc(Nc4cc(OC)cc(C(F)(F)F)c4)n3)cnn2n1` the IC50 was greater than 10 µM (DYRK1B; enzyme activity, inhibitor).
